Experimental data of several laboratories.
Compare with care: the assays were run in different laboratories.
Target: Leukocyte tyrosine kinase receptor (LTK, Homo sapiens, UniProt P29376)

SMILES | observed | technique | concentration | remaining binding [%]
CSc1cccnc1N1CCN(Cc2nc3ccccc3[nH]2)CC1 | cell-free assay | competition with immobilised ligand | 1 µM | 89
O=C(NCC1CCOCC1)c1n[nH]cc1NC(=O)c1c(F)cccc1F | binding | competition with immobilised ligand | 1 µM | 100
CC1CCCN1c1nccc(-c2cnn3ncccc23)n1 (stereo not shown) | binding |  | 1 µM | 100
Cc1cc(-c2cc(C(F)(F)F)ccc2O[C@H]2C[C@@]2(CNS(=O)(=O)c2ccc([N+](=O)[O-])cc2)c2ccc(F)cc2F)[nH]n1 | cell-free assay | competition with immobilised ligand | 0.3 µM | 6.9
Cc1cc(-n2nc(Cc3cc(F)cc(C(F)(F)F)c3)nc2C)ccc1C(N)=O | cell-free assay | competition with immobilised ligand | 1 µM | 100
COc1cnc(Nc2cccc(S(N)(=O)=O)c2)nc1N1CCN(c2ccccc2)CC1 | binding | competition with immobilised ligand | 1 µM | 100
N[C@H]1CCN(c2nccc(-c3cnn4ncccc34)n2)C1 | binding |  | 1 µM | 100
CNC(=O)[C@@H]1CC[C@@H](n2c(-c3ccc4cnccc4c3)nc3ccc(C(=O)NCc4cccc(C(N)=O)c4)cc32)C1 | binding | competition with immobilised ligand | 1 µM | 89
C[C@H]1CCN(c2nccc(-c3cnn4ncccc34)n2)C1 | binding |  | 1 µM | 91
CN([C@@H]1CCc2c(CC(=O)O)c3cc(S(C)(=O)=O)ccc3n2C1)S(=O)(=O)c1ccc(F)cc1 | cell-free assay | competition with immobilised ligand | 1 µM | 100
O=C(c1ccc(Nc2ncc(Cl)c(-c3cc4ccccc4s3)n2)cc1)N1CCC(N2CCCC2)CC1 | binding | competition with immobilised ligand | 1 µM | 100
COc1ccc2c(c1)O[C@H](c1ccc(OC)c(OC)c1)C[C@@H]2NC(=O)C1(c2ccc3c(c2)OC(F)(F)O3)CC1 | cell-free assay | competition with immobilised ligand | 1 µM | 100
CN(c1nccc(-c2cnn3ncccc23)n1)C1CC1 | binding |  | 1 µM | 100
O=C1CCc2cc(Nc3cc(OC4CCOCC4)c([N+](=O)[O-])cc3Cl)ccc2N1 | cell-free assay | competition with immobilised ligand | 1 µM | 100
FC(F)(F)Oc1cccc(-c2cnc3ccc(-c4ccncc4)nn23)c1 | cell-free assay | competition with immobilised ligand | 5 µM | 100
COc1ccnn2ncc(-c3ccnc(N(C)C)n3)c12 | binding |  | 1 µM | 98
CC(C)CC(=O)N1CCc2nc(-c3ccc(Br)cc3)nc(N(C)Cc3ccccc3)c2C1 | cell-free assay | competition with immobilised ligand | 0.1 µM | 91
Cc1cnc(Nc2ccc(C(=O)N3CCC(N4CCCC4)CC3)cc2)nc1-c1cc2ccccc2s1 | binding | competition with immobilised ligand | 1 µM | 85
CCN1CCN(Cc2ccc(C(=O)Nc3ccc(C)c(Oc4ccc5c(c4)CC(=O)N5)c3)cc2C(F)(F)F)CC1 | binding | competition with immobilised ligand | 1 µM | 100
c1cnn2ncc(-c3ccnc(N4CCC45COC5)n3)c2c1 | binding |  | 1 µM | 98
O=C(NCCCN1CCOCC1)c1ccc(Nc2ncc(Cl)c(-c3ccc(Cl)s3)n2)cc1 | binding | competition with immobilised ligand | 1 µM | 100
O=C(NS(=O)(=O)c1ccc(NCC2CCOCC2)c([N+](=O)[O-])c1)c1ccc(N2CCN(Cc3ccc(C(F)(F)F)cc3-c3ccc(Cl)cc3)CC2)cc1Oc1cnc2[nH]ccc2c1 | cell-free assay | competition with immobilised ligand | 1 µM | 100
